Reference: ChEMBL document CHEMBL4814031, “In pursuit of a selective hepatocellular carcinoma therapeutic agent: Novel thalidomide derivatives with antiproliferative, antimigratory and STAT3 inhibitory properties” (Eur J Med Chem, 2021)
Activity calls are given as the source filed them. No cut-off for these calls is given here.

What was measured:
[1] = Antiproliferative activity against mouse BMOL-T cells assessed as cell growth inhibition at 10 uM measured every 4 hrs for 3 days by IncuCyte zoom live cell analysis relative to control; format: functional; conditions: 72 h, time 3 day
[2] = system: BMOL-T; assay: (§1) Antiproliferative activity against mouse BMOL-T cells assessed as minimum concentration required for cell growth inhibition measured every 4 hrs for 3 days by IncuCyte zoom live cell analysis; format: functional; conditions: time 3.0 day
Summary of the method: (§2)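 Dose series for BMOL-T proliferation: cells plated at 1000/well, compound added from 2× solutions (final 0.1% DMSO), imaged every 4 h for 3 days. Doubling time from the log-phase linear part of a log confluence vs time curve, expressed as % change over vehicle. n = 3, SEM.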

[3] = as §1; format: functional; conditions: time 3 day; summary of the method: as §2
[4] = Inhibition of Akt phosphorylation in mouse BMOL-NT cells assessed as change in phosphorylated Akt level at 10 uM incubated for 6 hrs by immunofluorescent assay relative to control; format: cell-based; set-up: scale not given: the % may be the effect or the level left
Summary of the method: (§3)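 BMOL cells in supplemented Williams' E medium were treated 6 h with compound or 0.1% DMSO vehicle. Fixed in 4% PFA, permeabilised with 0.1% Triton X-100, blocked, then incubated 18 h with anti-phospho-p65, -Akt or -STAT3, then secondary antibody 1 h and Hoechst. High-content imaging of per-cell intensity and nuclear:whole-cell ratio. Mean of two experiments, SD.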

[5] = target: Signal transducer and activator of transcription 3 (Mus musculus) (UniProt P42227); assay: Inhibition of STAT3 phosphorylation in mouse BMOL-T cells assessed as change in nuclear phosphorylated STAT3 level at 10 uM incubated for 6 hrs by immunofluorescence assay relative to control; format: subcellular; set-up: scale not given: the % may be the effect or the level left; conditions: Nucleus; summary of the method: as §3
Signal transducer and activator of transcription 3 (Mus musculus), sequence (P42227 whole entry): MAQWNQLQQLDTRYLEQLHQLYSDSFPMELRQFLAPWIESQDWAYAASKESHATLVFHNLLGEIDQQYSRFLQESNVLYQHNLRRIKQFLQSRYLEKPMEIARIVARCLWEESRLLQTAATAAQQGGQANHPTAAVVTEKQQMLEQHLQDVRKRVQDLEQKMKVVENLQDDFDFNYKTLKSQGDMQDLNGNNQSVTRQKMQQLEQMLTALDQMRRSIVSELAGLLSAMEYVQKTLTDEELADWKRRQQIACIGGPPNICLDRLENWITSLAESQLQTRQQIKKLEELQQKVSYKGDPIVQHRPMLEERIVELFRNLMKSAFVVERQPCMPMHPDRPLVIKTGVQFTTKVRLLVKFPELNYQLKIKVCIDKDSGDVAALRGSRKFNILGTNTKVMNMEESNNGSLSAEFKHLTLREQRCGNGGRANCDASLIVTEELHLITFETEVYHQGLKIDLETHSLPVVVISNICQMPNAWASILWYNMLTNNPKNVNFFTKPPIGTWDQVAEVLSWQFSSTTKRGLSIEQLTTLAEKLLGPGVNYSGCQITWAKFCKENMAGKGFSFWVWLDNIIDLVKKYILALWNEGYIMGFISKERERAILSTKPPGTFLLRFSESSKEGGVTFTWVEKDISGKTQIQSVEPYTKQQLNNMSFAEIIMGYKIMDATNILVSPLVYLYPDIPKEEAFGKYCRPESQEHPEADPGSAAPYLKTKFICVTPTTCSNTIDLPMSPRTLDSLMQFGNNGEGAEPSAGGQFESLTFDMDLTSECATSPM

[6] = system: BMOL-T; assay: Antimigratory activity against mouse BMOL-T cells assessed as inhibition of cell migration at 10 uM incubated for 24 hrs by scratch wound healing assay; format: functional, cell-based
Summary of the method: (§4)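 Wound healing in BMOL-T cells plated at 20,000/well in supplemented Williams' E medium and grown 24 h. Wounds made with a Woundmaker, then medium replaced with fresh medium holding compound or 0.1% DMSO vehicle. Live-cell imaging every 2 h over 24 h, read as average wound width (µm). n = 3, SEM.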

[7] = system: BMOL-T; assay: Inhibition of Akt phosphorylation in mouse BMOL-T cells assessed as change in phosphorylated Akt level at 10 uM incubated for 6 hrs by immunofluorescent assay relative to control; format: cell-based; set-up: scale not given: the % may be the effect or the level left; summary of the method: as §3
[8] = target: T1, Signal transducer and activator of transcription 3 (Mus musculus, UniProt P42227); assay: Inhibition of STAT3 phosphorylation in mouse BMOL-NT cells assessed as change in nuclear phosphorylated STAT3 level at 10 uM incubated for 6 hrs by immunofluorescence assay relative to control; format: subcellular, Nucleus; set-up: scale not given: the % may be the effect or the level left; summary of the method: as §3
T1 sequence (P42227 whole entry): as above

[9] = target: T2, Transcription factor p65 (Mus musculus, UniProt Q04207); assay: Inhibition of NFkB p65 phosphorylation in mouse BMOL-NT cells assessed as change in phosphorylated p65 level at 10 uM incubated for 6 hrs by immunofluorescent assay relative to control; format: cell-based; set-up: scale not given: the % may be the effect or the level left; summary of the method: as §3
T2 sequence (Q04207 whole entry): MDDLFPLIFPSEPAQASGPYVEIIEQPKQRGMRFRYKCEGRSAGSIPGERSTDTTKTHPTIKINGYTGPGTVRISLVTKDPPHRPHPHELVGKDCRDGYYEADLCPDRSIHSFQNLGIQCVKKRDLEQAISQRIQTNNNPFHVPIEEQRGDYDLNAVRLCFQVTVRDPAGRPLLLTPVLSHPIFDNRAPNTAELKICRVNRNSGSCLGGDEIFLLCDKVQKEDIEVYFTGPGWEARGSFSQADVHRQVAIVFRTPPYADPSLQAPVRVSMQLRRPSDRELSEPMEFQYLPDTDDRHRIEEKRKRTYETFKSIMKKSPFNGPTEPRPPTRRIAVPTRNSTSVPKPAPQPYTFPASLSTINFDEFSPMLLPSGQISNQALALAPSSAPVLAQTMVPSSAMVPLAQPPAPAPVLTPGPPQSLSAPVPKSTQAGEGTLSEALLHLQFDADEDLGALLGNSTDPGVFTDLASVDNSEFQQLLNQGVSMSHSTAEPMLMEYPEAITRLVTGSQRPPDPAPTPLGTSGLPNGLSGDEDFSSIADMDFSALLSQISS

[10] = system: BMOL-T; assay: Effect on STAT3 expression in mouse BMOL-T cells at 10 uM by AlphaLISA assay; format: functional, cell-based
Summary of the method: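 AlphaLISA in BMOL-T cells treated at 10 µM with 0.1% DMSO vehicle as control. Read as normalised fluorescence for total STAT3, or as the ratio of total STAT3 to p-STAT3. n ≥ 3, SEM. Significance by ANOVA with Dunnett's test.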

[11] = target: T1, Signal transducer and activator of transcription 3; assay: Inhibition of STAT3 phosphorylation in mouse BMOL-NT cells assessed as change in phosphorylated STAT3 level at 10 uM incubated for 6 hrs by immunofluorescence assay relative to control; format: cell-based; set-up: scale not given: the % may be the effect or the level left; summary of the method: as §3
[12] = Inhibition of Akt phosphorylation in mouse BMOL-NT cells assessed as change in nuclear phosphorylated Akt level at 10 uM incubated for 6 hrs by immunofluorescent assay relative to control; format: subcellular, Nucleus; set-up: scale not given: the % may be the effect or the level left; summary of the method: as §3
[13] = Antiproliferative activity against mouse BMOL-NT cells assessed as cell growth inhibition at >10 uM measured every 4 hrs for 3 days by IncuCyte zoom live cell analysis; format: cell-based; conditions: 72 h, time 3 day
[14] = Selectivity for antiproliferative activity against mouse BMOL-T cells over mouse BMOL-NT cells at 10 uM measured every 4 hrs for 3 days by IncuCyte zoom live cell analysis; conditions: time 3 day
[15] = Selectivity for antiproliferative activity against mouse BMOL-T cells over mouse BMOL-NT cells at 26 uM measured every 4 hrs for 3 days by IncuCyte zoom live cell analysis; conditions: time 3 day
[16] = target: Transcription factor p65 (Mus musculus) (UniProt Q04207); assay: Inhibition of NFkB p65 phosphorylation in mouse BMOL-T cells assessed as change in phosphorylated p65 level at 10 uM incubated for 6 hrs by immunofluorescent assay relative to control; format: cell-based; set-up: scale not given: the % may be the effect or the level left; summary of the method: as §3
Transcription factor p65 (Mus musculus), sequence (Q04207 whole entry): as above

[17] = target: Transcription factor p65 (Mus musculus) (UniProt Q04207); assay: Inhibition of NFkB p65 nuclear translocation in mouse BMOL-T cells assessed as change in nuclear p65 level at 10 uM incubated for 6 hrs by immunofluorescent assay relative to control; format: subcellular; set-up: scale not given: the % may be the effect or the level left; conditions: Nucleus; summary of the method: as §3
[18] = target: T2, Transcription factor p65; assay: Inhibition of NFkB p65 nuclear translocation in mouse BMOL-NT cells assessed as change in nuclear p65 level at 10 uM incubated for 6 hrs by immunofluorescent assay relative to control; format: subcellular, Nucleus; set-up: scale not given: the % may be the effect or the level left; summary of the method: as §3
[19] = system: BMOL-T; assay: Inhibition of Akt phosphorylation in mouse BMOL-T cells assessed as change in nuclear phosphorylated Akt level at 10 uM incubated for 6 hrs by immunofluorescent assay relative to control; format: subcellular; set-up: scale not given: the % may be the effect or the level left; conditions: Nucleus; summary of the method: as §3
[20] = Antimigratory activity against mouse BMOL-T cells assessed as inhibition of cell migration at 10 uM incubated for 16 hrs by scratch wound healing assay relative to control; format: functional; summary of the method: as §4
[21] = Antiproliferative activity against mouse BMOL-NT cells assessed as cell growth inhibition at 14 to 26 uM measured every 4 hrs for 3 days by IncuCyte zoom live cell analysis; format: cell-based; conditions: 72 h, dose 14-26 µM, time 3 day
[22] = target: Signal transducer and activator of transcription 3 (Mus musculus) (UniProt P42227); assay: Inhibition of STAT3 phosphorylation in mouse BMOL-T cells assessed as change in phosphorylated STAT3 level at 10 uM incubated for 6 hrs by immunofluorescence assay relative to control; format: cell-based; set-up: scale not given: the % may be the effect or the level left; summary of the method: as §3

- Activity [4]: 0%
- Activity [5]: -16%
- Activity [8]: -8%
- Activity [9]: 0%
- Activity [11]: -5%
- Activity [12]: -25%
- Activity [16]: -13%
- Activity [17]: -23%
- Activity [18]: 11%
- Activity [19]: -19%
- Activity [22]: -22%
Compound: CC(C)(C)c1ccc(Sc2cccc3c2C(=O)N(C2CCC(=O)NC2=O)C3=O)cc1 (configuration not stated)
- inhibition at 10 µM [1]: 36%
- Activity [2]: Dose-Dependent Effect
- MAC [3]: <6 µM
- Activity [6]: Active
- Activity [7]: -3%
- Activity [10]: inactive
- Activity [13]: Toxic
- Selectivity ratio [14]: 9
- Selectivity ratio [15]: 9
- inhibition at 10 µM [20]: 80%
- Activity [21]: Toxic
